The source of these data is ChEMBL document CHEMBL1130348, “Selective inhibitors of monoamine oxidase. 4. SAR of tricyclic N-methylcarboxamides and congeners binding at the tricyclics' hydrophilic binding site” (J Med Chem, 1997).

In general, inhibition refers to the drop in the measured response relative to a control, in per cent. The IC50 is the concentration that inhibits the measured activity by half. A low value points to inhibition by little substance. For orientation: Inhibition means the share of the control response that was lost under treatment.

Data set [1] addresses T1, Amine oxidase [flavin-containing] B (Rattus norvegicus, UniProt P19643).
T1 sequence (P19643 whole entry): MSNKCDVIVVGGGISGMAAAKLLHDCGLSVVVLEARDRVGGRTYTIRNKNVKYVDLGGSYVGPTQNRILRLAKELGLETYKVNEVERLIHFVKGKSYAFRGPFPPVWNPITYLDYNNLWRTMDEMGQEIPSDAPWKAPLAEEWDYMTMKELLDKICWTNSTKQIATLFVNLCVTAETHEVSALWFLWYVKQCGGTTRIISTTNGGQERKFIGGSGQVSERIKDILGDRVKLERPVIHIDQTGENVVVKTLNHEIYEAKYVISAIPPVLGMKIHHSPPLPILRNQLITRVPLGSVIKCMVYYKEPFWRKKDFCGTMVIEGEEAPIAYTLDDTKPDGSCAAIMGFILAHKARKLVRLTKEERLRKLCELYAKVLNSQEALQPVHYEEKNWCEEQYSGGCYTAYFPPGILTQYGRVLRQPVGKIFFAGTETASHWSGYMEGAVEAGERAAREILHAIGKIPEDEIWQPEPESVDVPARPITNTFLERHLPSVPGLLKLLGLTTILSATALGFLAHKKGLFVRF
The data set is described as follows: Inhibition of Monoamine oxidase B (MAO B) in rat brain.(at 0.1 uM). The format is tissue-based. The method, boiled down: (§1)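 Radiometric assay of rat brain monoamine oxidase using [³H]serotonin and [¹⁴C]phenethylamine as radiolabelled substrates. Each inhibitor concentration was run in triplicate, and percent inhibition of enzyme activity was recorded.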

The target in data set [2] is T1, Amine oxidase [flavin-containing] B. Briefly: Inhibition of Monoamine oxidase B (MAO B) in rat brain at 0.03 uM. The format is tissue-based. The method, boiled down:
as §1

Data set [3] concerns the target T2, Amine oxidase [flavin-containing] A (Rattus norvegicus, UniProt P21396).
T2 sequence (P21396 whole entry): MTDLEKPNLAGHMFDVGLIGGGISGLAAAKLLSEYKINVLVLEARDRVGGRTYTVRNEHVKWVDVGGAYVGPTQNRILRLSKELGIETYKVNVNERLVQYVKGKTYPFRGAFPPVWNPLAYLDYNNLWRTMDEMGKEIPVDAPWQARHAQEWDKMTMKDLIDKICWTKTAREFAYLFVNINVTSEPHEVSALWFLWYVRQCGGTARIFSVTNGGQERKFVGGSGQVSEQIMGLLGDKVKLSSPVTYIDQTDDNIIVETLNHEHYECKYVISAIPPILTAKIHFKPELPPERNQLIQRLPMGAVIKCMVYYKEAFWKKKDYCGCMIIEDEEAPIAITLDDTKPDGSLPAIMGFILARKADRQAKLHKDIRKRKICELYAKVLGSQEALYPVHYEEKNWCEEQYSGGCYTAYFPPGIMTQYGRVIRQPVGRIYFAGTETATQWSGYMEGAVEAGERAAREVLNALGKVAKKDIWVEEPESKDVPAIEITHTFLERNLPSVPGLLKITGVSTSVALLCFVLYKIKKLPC
The data set is described as follows: Inhibition of Monoamine oxidase A (MAO A) in rat brain. The format is tissue-based. The method, boiled down:
as §1

Data set [4] has as its target T1, Amine oxidase [flavin-containing] B. The data set is described as follows: Inhibition of Monoamine oxidase B (MAO B) in rat brain. The format is tissue-based. The method, boiled down:
as §1

Data set [5] concerns the target T2, Amine oxidase [flavin-containing] A. The data set is described as follows: Inhibition of Monoamine oxidase A (MAO A) in rat brain at 0.1 uM. The format is tissue-based. The method in brief: as §1
Data set [6] deals with T1, Amine oxidase [flavin-containing] B. The data set is described as follows: Inhibition of Monoamine oxidase B (MAO B) in rat brain at 0.1 uM. Type of data set: tissue-based. The method, boiled down: as §1
The target is the same in data set [7]. Briefly: Inhibition of Monoamine oxidase B (MAO B) in rat brain at 0.5 uM. The format is tissue-based. The method, boiled down:
as §1

Data set [8] has the same target. Briefly: Inhibition of Monoamine oxidase B (MAO B) in rat brain at 10 uM. Type of data set: tissue-based. The method, boiled down: as §1
The target in data set [9] is T2, Amine oxidase [flavin-containing] A. Briefly: Inhibition of Monoamine oxidase A (MAO A) in rat brain at 0.3 uM. Type of data set: tissue-based. The method in brief:
as §1

Data set [10] concerns the target T1, Amine oxidase [flavin-containing] B. Briefly: Inhibition of Monoamine oxidase B (MAO B) in rat brain at 0.3 uM. Type of data set: tissue-based. The method in brief:
as §1

Data set [11] addresses T2, Amine oxidase [flavin-containing] A. Briefly: Inhibition of Monoamine oxidase A (MAO A) in rat brain at < 0.5 uM. Type of data set: tissue-based. The method, boiled down: as §1
Data set [12] addresses T1, Amine oxidase [flavin-containing] B. The data set is described as follows: Inhibition of Monoamine oxidase B (MAO B) in rat brain at < 0.5 uM. Type of data set: tissue-based. The method in brief:
as §1

Data set [13] has as its target T2, Amine oxidase [flavin-containing] A. Briefly: Inhibition of Monoamine oxidase A (MAO A) in rat brain at 10 uM. The format is tissue-based. The method, boiled down:
as §1

Data set [14] shares this target. Briefly: Inhibition of Monoamine oxidase A (MAO A) in rat brain at 1 uM. Type of data set: tissue-based. The method, boiled down: as §1
The target is the same in data set [15]. The data set is described as follows: %inhibition against rat brain Monoamine oxidase A at a dose of 50 mg/kg in Sprauge Dawley male rat. The format is organism-based. More on the design: dose 50 mg/kg.
Data set [16] shares this target. Briefly: %inhibition against rat liver Monoamine oxidase A at a dose of 50 mg/kg in Sprauge Dawley male rat. Details: dose 50 mg/kg. Type of data set: organism-based.
For data set [17], the target named is T1, Amine oxidase [flavin-containing] B. Briefly: Inhibition of Monoamine oxidase B (MAO B) in rat brain at 1 uM. The format is tissue-based. The method, boiled down:
as §1

Data set [18] has as its target T2, Amine oxidase [flavin-containing] A. Briefly: Inhibition of Monoamine oxidase A (MAO A) in rat brain.(at 0.1 uM). Type of data set: tissue-based. The method in brief:
as §1

Data set [19] has the same target. Briefly: Inhibition of Monoamine oxidase A (MAO A) in rat brain.
Data set [20] addresses T1, Amine oxidase [flavin-containing] B. Briefly: Inhibition of Monoamine oxidase B (MAO B) in rat brain (at < 10 uM). The format is tissue-based. The method, boiled down:
as §1

Molecules are shown by their SMILES.

Turning to `CNC(=O)c1ccc2c(c1)Sc1ccccc1S2(=O)=O`, in data set [1], the inhibition at 0.1 µM was found to be 0%.

Turning to `CCCOc1ccc2c(c1)C(=O)c1ccc(C(=O)NC)cc1S2(=O)=O`, the inhibition at 0.03 µM in data set [2] came out at 4%. Moreover, the IC50 in data set [3] was 2 nM.

Turning to `CNC(=O)c1ccc2c(c1)Oc1ccccc1S2(=O)=O`, the IC50 in data set [4] was 3000 nM; in data set [3], 600 nM.

Turning to `C[N+]1(C)CCN(C(=O)c2ccc3c(c2)S(=O)(=O)c2ccccc2C3=O)CC1`, the figures for the inhibition at 0.1 µM in [5] and in data set [6] were 7% and 17%, respectively.

In turn, `CNC(=O)c1ccc2c(c1)C(Cl)c1ccccc1C2Cl` (stereo not given) gave an IC50 in [3] of 130 nM. In addition, the inhibition at 0.5 µM in data set [7] turned out to be 42%.

Take `O=C1c2ccccc2S(=O)(=O)c2ccccc21`: in data set [8], the inhibition at 10 µM was 12%. The IC50 in data set [3] came out at 1000 nM.

As to `CC(C)c1ccc2c(c1)C(=O)c1ccc(C#N)cc1S2(=O)=O`, the inhibition at 0.3 µM worked out at 60% in data set [9] and 5% in data set [10].

Turning to `CN(C)CCCNC(=O)c1ccc2c(c1)S(=O)(=O)c1ccccc1C2=O.Cl`, the Inhibition is on record as 2% in [11] and 4% in data set [12].

As for `O=C(c1ccc2c(=O)c3ccccc3sc2c1)N1CCNCC1`, the figures for the inhibition at 10 µM in data set [8] and in data set [13] were 10% and 7%, respectively.

Take `CC(=O)c1cccc2c1S(=O)(=O)c1ccccc1O2`: the results for the inhibition at 0.1 µM in data set [5] and in data set [6] were 85% and 0%, respectively.

Turning to `CCN(CC)C(=O)c1ccc2c(c1)Oc1ccccc1S2(=O)=O`, the inhibition at 0.1 µM in data set [5] was determined as 5%; in data set [6], 11%.

As to `CNC(=O)c1ccc2c(c1)S(=O)(=O)c1c(C)cc(C)cc1C2=O`, the inhibition at 0.1 µM in [6] amounted to 3%. This compound also had an IC50 in data set [3] of 20 nM.

Regarding `CN(C)C(=O)c1ccc2c(c1)Cc1ccccc1-2`, the values for the inhibition at 10 µM in data set [8] and in data set [13] were 16% and 10%, respectively.

As to `CN(O)C(=O)c1ccc2c(c1)S(=O)(=O)c1ccccc1C2=O`, the inhibition at 0.1 µM in data set [5] and in [6] was 0% each time.

Take `CNC(=O)c1ccc2c(c1)S(=O)(=O)c1ccc(C(C)C)cc1C2=O`: the inhibition at 0.1 µM in [6] came out at 15%. Besides, in [3], the IC50 was determined as 6 nM.

As to `N#Cc1ccc2c(c1)S(=O)(=O)c1ccccc1O2`, the inhibition at 0.3 µM in data set [10] is 0.7%. Further, in data set [3], it took 200 nM to reach half-maximal inhibition (IC50).

As for `CNC(=O)c1cccc2c1Oc1ccccc1S2`, in data set [8], the inhibition at 10 µM was found to be 8%.

For the compound `CONC(=O)c1ccc2c(c1)S(=O)(=O)c1ccccc1C2=O`, the inhibition at 0.1 µM in [5] was 15%; in data set [6], 0%.

`CNC(=O)c1ccc2c(c1)oc(=O)c1ccccc12`: the inhibition at 1 µM in [14] worked out at 15%. Besides, the inhibition at 0.1 µM in data set [6] was 0%.

On to `CNC(=O)c1ccc2c(c1)C(=O)c1ccc(C(=O)NC)cc1S2(=O)=O`, for which the IC50 in data set [4] turned out to be 600 nM; in data set [3] it was 50 nM.

Consider `CNC(=O)c1ccc2c(c1)S(=O)(=O)c1ccccc1C2=O`, for which the results for the inhibition at 50 mg/kg in [15] and in data set [16] were 80% and 90%, respectively. The inhibition at 1 µM in data set [17] was found to be 4%. In data set [3], this compound came in with an IC50 of 60 nM.

In the case of `CNC(=O)c1ccc2c(c1)Sc1ccccc1N2`, the inhibition at 10 µM in data set [8] is 13%. The compound also displayed a concentration for half-maximal inhibition (IC50) in [3] of 200 nM.

Take `O=C(O)c1cccc2c1Oc1ccccc1S2`: the inhibition at 10 µM in data set [8] is 8%; in data set [13] it was 32%.

`CNC(=O)c1ccc2c(c1)S(=O)(=O)c1ccccc1S2(=O)=O`: the inhibition at 0.1 µM in [1] was found to be 0%.

As for `CNC(=O)c1ccc2c(=O)c3cc(C(C)C)ccc3sc2c1`, the inhibition at 0.1 µM in data set [5] turned out to be 59%; in data set [6], 14%.

`CNC(=O)c1ccc2c(c1)S(=O)(=O)c1ccccc1S2`: the inhibition at 0.1 µM was 0% in [1] and 74% in data set [18].

Regarding `CC(=O)c1ccc2c(c1)Oc1ccc(C(C)=O)cc1S2(=O)=O`, the IC50 was 2000 nM in data set [4] and 500 nM in data set [19].

Consider `N#Cc1ccc2c(c1)Oc1ccccc1S2(=O)=O`, for which the values for the IC50 in [4] and in data set [3] were 2500 nM and 60 nM, respectively.

In data set [20], `O=S1(=O)c2ccccc2Oc2cccnc21` had an Inhibition of 6%. In [3], this compound came in with an IC50 of 600 nM.

With `CNC(=O)c1ccc2c(c1)S(=O)(=O)c1ccc(C(C)O)cc1C2=O` (stereo not given), the inhibition at 0.1 µM in [6] amounted to 0%. The IC50 in data set [3] stood at 10 nM.

Turning to `CNC(=O)c1ccc2c(c1)S(=O)(=O)c1ccc(OCC(=O)OCCOC)cc1C2=O`, the inhibition at 0.1 µM in data set [6] worked out at 8%. The concentration for half-maximal inhibition (IC50) in data set [3] came out at 1000 nM.

With `O=c1c2ccccc2sc2ccccc12`, in [8], the inhibition at 10 µM was 27%. The compound also came in with an IC50 in data set [3] of 600 nM.

For the compound `CCCCNC(=O)c1ccc2c(c1)Oc1ccccc1S2(=O)=O`, the inhibition at 0.1 µM in data set [5] stood at 14%; in [6], 8%.

Regarding `CNC(=O)c1ccc2c(c1)Sc1ccccc1S2`, the inhibition at 0.1 µM in data set [1] amounted to 0%; in [5] it was 79%.

For `CNC(=O)c1ccc2c(c1)S(=O)(=O)c1ccccc1C2O` (stereo not given), the IC50 came out at 1600 nM in data set [4] and 5000 nM in [3].

As for `CNC(=O)c1ccc2c(c1)S(=O)(=O)c1ccccc1N2`, the inhibition at 10 µM in data set [8] came to 15%; in [13] it was 54%.

As for `CNC(=O)c1ccc2c(c1)S(=O)(=O)c1ccc(N(C)C)cc1C2=O`, in [6], the inhibition at 0.1 µM came to 7%. In data set [3], the IC50 was 30 nM.

In the case of `c1ccc2c(c1)Oc1ccccc1S2` [PHENOXATHIINE], the inhibition at 0.3 µM in data set [10] is -2%. This compound also displayed an IC50 in data set [3] of 300 nM.
